Test results published in ChEMBL document CHEMBL4251569, “Camptothecin-psammaplin A hybrids as topoisomerase I and HDAC dual-action inhibitors” (Eur J Med Chem, 2018).
Active and inactive are the calls of the source. No cut-off for these calls is given here.

Legend:
[1] = target: Protein deacetylase HDAC6 (Homo sapiens, UniProt Q9UBN7); assay: Inhibition of HDAC6 (unknown origin) using RHKK(Ac)AMC as substrate after 1 to 2 hrs by fluorescence assay
[2] = tested on: CAPAN-1; assay: cells; assay type: functional, cell-based; details: Homo sapiens, CAPAN-1, 72 h
[3] = target: Histone deacetylase 2 (Homo sapiens, UniProt Q92769); assay: Inhibition of HDAC2 (unknown origin) using RHKK(Ac)AMC as substrate after 1 to 2 hrs by fluorescence assay
[4] = target: Histone deacetylase 4 (Homo sapiens, UniProt P56524); assay: Inhibition of HDAC4 (unknown origin) using fluorogenic substrate after 1 to 2 hrs by fluorescence assay
Method in brief: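 Purified HDAC4 preincubated with compound (10 concentrations from 10 µM, triplicate, final 1% DMSO) in 50 mM Tris-HCl pH 8.0, 137 mM NaCl, 2.7 mM KCl, 1 mM MgCl2, 1 mg/ml BSA. Class 2a trifluoroacetyl-lysine fluorogenic substrate added and incubated 1–2 h at 30 °C. Developer with TMP269 stops the reaction; fluorescence read at ex 360/em 460 at plateau. Activity is relative to DMSO, and IC50 comes from a sigmoidal fit.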

[5] = target: Polyamine deacetylase HDAC10 (Homo sapiens, UniProt Q969S8); assay: Inhibition of HDAC10 (unknown origin) using RHKK(Ac)AMC as substrate after 1 to 2 hrs by fluorescence assay
[6] = tested on: NCI-H460; assay: cells; assay type: functional, cell-based; details: Homo sapiens, NCI-H460, 72 h
[7] = target: Histone deacetylase 1 (Homo sapiens, UniProt Q13547); assay: Inhibition of HDAC1 (unknown origin) using RHKK(Ac)AMC as substrate after 1 to 2 hrs by fluorescence assay
[8] = cells; assay type: functional, cell-based; details: Homo sapiens, MM487, 72 h
[9] = Cell cycle arrest in human MM487 cells assessed as accumulation at G2/M phase at 0.3 uM after 72 hrs by propidium iodide staining-based flow cytometric method (reference value: 5.4%); assay type: functional
[10] = tested on: MM473; assay: cells; assay type: functional, cell-based; details: Homo sapiens, MM473, 72 h
[11] = Cell cycle arrest in human MM487 cells assessed as accumulation at G2/M phase at 0.3 uM after 48 hrs by propidium iodide staining-based flow cytometric method (reference value: 12.5%); assay type: functional
[12] = tested on: HepG2; assay: Antiproliferative activity against human HepG2 cells after 72 hrs by SRB assay; assay type: functional, cell-based; details: HepG2, 72 h
[13] = tested on: MM473; assay: Antitumor activity against human MM473 cells xenografted in CD1 nude mouse assessed as inhibition of tumor volume at 90 mg/kg, iv administered every 4 days per week for 3 weeks measured 10 days post last dose by luciferase reporter assay relative to vehicle-treated control; assay type: functional
Method in brief: (§1)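 MM473 mesothelioma cells (F-10, 10% FBS, G418; mycoplasma-checked, >95% viable) injected intrapleurally, 1x10⁶ in 200 µl M199 per CD-1 nude mouse. Treatment i.v. from day 15 when tumours were growing, in 10% 1:1 ethanol–Cremophor in saline, q4dx3w; vehicle control. Tumour burden followed weekly by IVIS bioluminescence after i.p. D-luciferin (100 µL/10 g), as average radiance; body weight recorded.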

[14] = tested on: MM473; assay: Cell cycle arrest in human MM473 cells assessed as accumulation at S phase at 4 uM after 48 hrs by propidium iodide staining-based flow cytometric method (reference value: 23.9%); assay type: functional
[15] = tested on: MM473; assay: Cell cycle arrest in human MM473 cells assessed as accumulation at G0/G1 phase at 4 uM after 48 hrs by propidium iodide staining-based flow cytometric method (reference value: 71.8%); assay type: functional
[16] = Induction of apoptosis in human MM487 cells at 0.3 uM after 48 hrs by propidium iodide staining-based flow cytometric method (reference value: 0.3%); assay type: functional
[17] = Cell cycle arrest in human MM487 cells assessed as accumulation at S phase at 0.3 uM after 72 hrs by propidium iodide staining-based flow cytometric method (reference value: 14.6%); assay type: functional
[18] = tested on: MM473; assay: Induction of apoptosis in human MM473 cells at 4 uM after 24 hrs by propidium iodide staining-based flow cytometric method (reference value: 2.5%); assay type: functional
[19] = tested on: A2780; assay: cells; assay type: functional, cell-based; details: Homo sapiens, A2780, 72 h
[20] = tested on: DG-75; assay: cells; assay type: functional, cell-based; details: Homo sapiens, DG-75, 72 h
[21] = tested on: MM473; assay: Cell cycle arrest in human MM473 cells assessed as accumulation at G0/G1 phase at 4 uM after 72 hrs by propidium iodide staining-based flow cytometric method (reference value: 80.2%); assay type: functional
[22] = tested on: Mus musculus; assay: Toxicity in CD1 nude mouse xenografted with human MM473 cells assessed as body weight loss at 90 mg/kg, iv administered every 4 days per week for 3 weeks measured during compound dosing and on day 40 post last dose; assay type: organism-based; details: in vivo; method in brief: as §1
[23] = tested on: OCI-Ly3; assay: cells; details: Homo sapiens, OCI-Ly3, 72 h
[24] = target: Protein deacetylase HDAC6 (Homo sapiens) (UniProt Q9UBN7); assay: Inhibition of HDAC6 in human MM473 cells assessed as increase in hyperacetylation of cytoplasmic alpha-tubulin at 0.2 to 0.5 uM after 24 hrs by Western blot method; assay type: cell-based
Method in brief: (§2)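 MM473 cells treated 24 h (0.2 and 0.5 µM), lysed in NP-40 or RIPA with protease/phosphatase inhibitors; 40 µg protein run on SDS-PAGE, transferred to nitrocellulose, blocked in 5% milk/TBST, probed overnight for acetyl-H4, H4, acetyl-tubulin and α-tubulin, HRP secondaries, ECL chemiluminescence; band density normalised to α-tubulin.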

[25] = Cell cycle arrest in human MM487 cells assessed as accumulation at G2/M at 0.3 uM after 24 hrs by propidium iodide staining-based flow cytometric method (reference value: 16.9%); assay type: functional
[26] = Cell cycle arrest in human MM487 cells assessed as accumulation at S phase at 0.3 uM after 48 hrs by propidium iodide staining-based flow cytometric method (reference value: 13.7%); assay type: functional
[27] = tested on: L-428; assay: cells; assay type: functional, cell-based; details: Homo sapiens, L-428, 72 h
[28] = tested on: MM473; assay: Induction of apoptosis in human MM473 cells at 4 uM after 48 hrs by propidium iodide staining-based flow cytometric method (reference value: […]); assay type: functional
[29] = tested on: MM473; assay: Cell cycle arrest in human MM473 cells assessed as accumulation at S phase at 4 uM after 24 hrs by propidium iodide staining-based flow cytometric method (reference value: 29.8%); assay type: functional
[30] = cells; assay type: functional, cell-based; details: Homo sapiens, 72 h
[31] = tested on: A-431; assay: cells; assay type: functional, cell-based; details: Homo sapiens, A-431, 72 h
[32] = Cell cycle arrest in human MM487 cells assessed as accumulation at G0/G1 phase at 0.3 uM after 24 hrs by propidium iodide staining-based flow cytometric method (reference value: 57.9%); assay type: functional
[33] = cells; assay type: functional, cell-based; details: Homo sapiens, A2780/DX, 72 h
[34] = tested on: MM473; assay: Cell cycle arrest in human MM473 cells assessed as accumulation at S phase at 4 uM after 72 hrs by propidium iodide staining-based flow cytometric method (reference value: 15.1%); assay type: functional
[35] = tested on: JeKo-1; assay: cells; assay type: functional, cell-based; details: Homo sapiens, JeKo-1, 72 h
[36] = tested on: HeLa; assay: cells; assay type: functional, cell-based; details: Homo sapiens, 72 h
[37] = tested on: MM473; assay: Cell cycle arrest in human MM473 cells assessed as accumulation at G2/M phase at 4 uM after 72 hrs by propidium iodide staining-based flow cytometric method (reference value: 4.6%); assay type: functional
[38] = Cell cycle arrest in human MM487 cells assessed as accumulation at S phase at 0.3 uM after 24 hrs by propidium iodide staining-based flow cytometric method (reference value: 25.2%); assay type: functional
[39] = cells; assay type: functional, cell-based; details: Homo sapiens, 72 h; remark: listed apart in the source
[40] = tested on: MM473; assay: Cell cycle arrest in human MM473 cells assessed as accumulation at G2/M phase at 4 uM after 48 hrs by propidium iodide staining-based flow cytometric method (reference value: 4.3%); assay type: functional
[41] = Cell cycle arrest in human MM487 cells assessed as accumulation at G0/G1 phase at 0.3 uM after 48 hrs by propidium iodide staining-based flow cytometric method (reference value: 73.8%); assay type: functional
[42] = tested on: MM473; assay: Cell cycle arrest in human MM473 cells assessed as accumulation at G2/M at 4 uM after 24 hrs by propidium iodide staining-based flow cytometric method (reference value: 15.7%); assay type: functional
[43] = Induction of apoptosis in human MM487 cells at 0.3 uM after 24 hrs by propidium iodide staining-based flow cytometric method (reference value: 0.5%); assay type: functional
[44] = tested on: KM-H2; assay: cells; details: Homo sapiens, KM-H2, 72 h
[45] = tested on: HT-29; assay: Antiproliferative activity against human HT-29 cells after 72 hrs by SRB assay; assay type: functional, cell-based; details: HT-29, 72 h
[46] = Induction of apoptosis in human MM487 cells at 0.3 uM after 72 hrs by propidium iodide staining-based flow cytometric method (reference value: 0.6%); assay type: functional
[47] = tested on: MM473; assay: Cell cycle arrest in human MM473 cells assessed as accumulation at G0/G1 phase at 4 uM after 24 hrs by propidium iodide staining-based flow cytometric method (reference value: 54.5%); assay type: functional
[48] = tested on: NB-4; assay: cells; assay type: functional, cell-based; details: Homo sapiens, NB-4, 72 h
[49] = tested on: DU-145; assay: cells; assay type: functional, cell-based; details: Homo sapiens, DU-145, 72 h
[50] = Cell cycle arrest in human MM487 cells assessed as accumulation at G0/G1 phase at 0.3 uM after 72 hrs by propidium iodide staining-based flow cytometric method (reference value: 80%); assay type: functional
[51] = cells; assay type: functional, cell-based; details: Homo sapiens, MINO, 72 h
[52] = tested on: MM473; assay: Induction of apoptosis in human MM473 cells at 4 uM after 72 hrs by propidium iodide staining-based flow cytometric method (reference value: 1.4%); assay type: functional
[53] = target: Histone deacetylase (HDAC1 and HDAC2) (Homo sapiens) (UniProt Q13547+Q92769); assay: Inhibition of HDAC1/2 in human MM473 cells assessed as increase in hyperacetylation of nuclear histone H4 at 0.2 to 0.5 uM after 24 hrs by Western blot method; assay type: cell-based; method in brief: as §2
[54] = tested on: U2932; assay: cells; assay type: functional, cell-based; details: Homo sapiens, U2932, 72 h

Sequence of Protein deacetylase HDAC6 (Q9UBN7 whole entry): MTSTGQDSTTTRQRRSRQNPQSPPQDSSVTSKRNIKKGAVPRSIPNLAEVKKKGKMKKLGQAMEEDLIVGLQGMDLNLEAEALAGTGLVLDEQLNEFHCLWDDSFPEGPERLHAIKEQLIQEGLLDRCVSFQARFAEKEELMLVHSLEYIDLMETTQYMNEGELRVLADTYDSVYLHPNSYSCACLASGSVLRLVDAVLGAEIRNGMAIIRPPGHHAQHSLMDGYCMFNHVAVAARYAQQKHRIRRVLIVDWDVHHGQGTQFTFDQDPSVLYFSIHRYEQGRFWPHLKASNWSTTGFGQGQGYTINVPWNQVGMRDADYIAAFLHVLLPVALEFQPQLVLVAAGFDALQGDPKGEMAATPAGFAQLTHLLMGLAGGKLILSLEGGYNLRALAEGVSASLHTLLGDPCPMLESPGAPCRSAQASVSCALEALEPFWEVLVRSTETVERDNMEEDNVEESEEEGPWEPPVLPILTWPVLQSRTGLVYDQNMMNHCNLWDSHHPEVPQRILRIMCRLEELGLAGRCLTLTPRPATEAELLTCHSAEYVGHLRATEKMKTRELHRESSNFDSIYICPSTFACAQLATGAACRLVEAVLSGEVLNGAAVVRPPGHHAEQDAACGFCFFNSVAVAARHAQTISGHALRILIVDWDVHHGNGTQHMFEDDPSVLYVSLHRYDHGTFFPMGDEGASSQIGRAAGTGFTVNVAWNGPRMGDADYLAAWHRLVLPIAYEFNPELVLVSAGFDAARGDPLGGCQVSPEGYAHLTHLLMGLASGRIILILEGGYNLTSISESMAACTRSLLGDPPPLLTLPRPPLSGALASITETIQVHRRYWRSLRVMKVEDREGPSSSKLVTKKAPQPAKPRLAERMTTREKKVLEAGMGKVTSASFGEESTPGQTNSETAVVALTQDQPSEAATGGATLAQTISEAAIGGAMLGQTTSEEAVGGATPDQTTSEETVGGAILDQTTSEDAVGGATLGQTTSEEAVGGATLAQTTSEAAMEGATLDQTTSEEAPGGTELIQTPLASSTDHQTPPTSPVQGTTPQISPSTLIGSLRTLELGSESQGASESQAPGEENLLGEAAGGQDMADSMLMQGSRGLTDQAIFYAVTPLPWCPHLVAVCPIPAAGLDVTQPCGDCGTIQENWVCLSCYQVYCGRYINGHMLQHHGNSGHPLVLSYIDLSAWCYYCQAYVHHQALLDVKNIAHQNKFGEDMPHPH
Sequence of Polyamine deacetylase HDAC10 (Q969S8 whole entry): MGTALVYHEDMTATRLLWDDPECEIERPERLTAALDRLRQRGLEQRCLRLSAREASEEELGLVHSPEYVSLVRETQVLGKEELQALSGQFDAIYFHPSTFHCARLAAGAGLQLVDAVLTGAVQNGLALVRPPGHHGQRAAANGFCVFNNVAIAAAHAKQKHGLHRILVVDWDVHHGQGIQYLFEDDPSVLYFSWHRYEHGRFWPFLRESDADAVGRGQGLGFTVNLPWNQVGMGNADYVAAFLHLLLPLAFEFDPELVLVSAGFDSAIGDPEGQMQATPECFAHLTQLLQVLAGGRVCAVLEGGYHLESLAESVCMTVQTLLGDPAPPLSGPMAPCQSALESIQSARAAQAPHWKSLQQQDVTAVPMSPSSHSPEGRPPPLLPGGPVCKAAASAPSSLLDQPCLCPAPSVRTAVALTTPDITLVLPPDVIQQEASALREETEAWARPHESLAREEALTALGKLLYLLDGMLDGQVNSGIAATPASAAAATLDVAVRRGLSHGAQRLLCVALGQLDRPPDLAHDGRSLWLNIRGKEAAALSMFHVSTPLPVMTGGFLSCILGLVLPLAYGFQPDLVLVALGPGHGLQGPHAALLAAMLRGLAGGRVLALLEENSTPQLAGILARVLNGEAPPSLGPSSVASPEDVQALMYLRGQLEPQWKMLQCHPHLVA
Sequence of Histone deacetylase 4 (P56524 whole entry): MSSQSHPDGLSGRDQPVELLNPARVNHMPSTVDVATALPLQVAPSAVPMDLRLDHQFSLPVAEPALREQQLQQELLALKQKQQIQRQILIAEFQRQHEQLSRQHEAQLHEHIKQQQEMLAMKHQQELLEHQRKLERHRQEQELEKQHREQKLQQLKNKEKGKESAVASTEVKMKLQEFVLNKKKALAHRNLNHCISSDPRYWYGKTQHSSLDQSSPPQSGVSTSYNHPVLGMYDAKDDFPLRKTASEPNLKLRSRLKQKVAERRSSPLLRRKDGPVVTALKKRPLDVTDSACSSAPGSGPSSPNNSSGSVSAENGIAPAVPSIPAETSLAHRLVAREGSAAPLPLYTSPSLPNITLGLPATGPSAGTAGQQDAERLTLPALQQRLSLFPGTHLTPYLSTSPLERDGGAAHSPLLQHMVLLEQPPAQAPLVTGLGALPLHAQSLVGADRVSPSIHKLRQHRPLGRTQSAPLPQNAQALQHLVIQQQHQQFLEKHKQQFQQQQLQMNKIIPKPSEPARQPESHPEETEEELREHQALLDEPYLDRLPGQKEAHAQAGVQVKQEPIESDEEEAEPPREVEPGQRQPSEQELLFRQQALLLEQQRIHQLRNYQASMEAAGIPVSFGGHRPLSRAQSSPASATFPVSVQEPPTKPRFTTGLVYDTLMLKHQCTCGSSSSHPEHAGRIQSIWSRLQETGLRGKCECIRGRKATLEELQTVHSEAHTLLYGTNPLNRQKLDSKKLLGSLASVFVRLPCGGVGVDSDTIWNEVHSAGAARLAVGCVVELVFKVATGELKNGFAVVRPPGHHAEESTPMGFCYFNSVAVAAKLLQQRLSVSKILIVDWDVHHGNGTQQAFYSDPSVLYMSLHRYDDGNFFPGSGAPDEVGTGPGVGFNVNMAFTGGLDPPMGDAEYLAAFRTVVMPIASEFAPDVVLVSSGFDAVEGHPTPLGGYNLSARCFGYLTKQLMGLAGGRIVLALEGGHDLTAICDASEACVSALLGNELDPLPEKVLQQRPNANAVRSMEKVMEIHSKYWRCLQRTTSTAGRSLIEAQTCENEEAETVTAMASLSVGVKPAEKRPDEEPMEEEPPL
Sequence of Histone deacetylase 1 (Q13547 whole entry): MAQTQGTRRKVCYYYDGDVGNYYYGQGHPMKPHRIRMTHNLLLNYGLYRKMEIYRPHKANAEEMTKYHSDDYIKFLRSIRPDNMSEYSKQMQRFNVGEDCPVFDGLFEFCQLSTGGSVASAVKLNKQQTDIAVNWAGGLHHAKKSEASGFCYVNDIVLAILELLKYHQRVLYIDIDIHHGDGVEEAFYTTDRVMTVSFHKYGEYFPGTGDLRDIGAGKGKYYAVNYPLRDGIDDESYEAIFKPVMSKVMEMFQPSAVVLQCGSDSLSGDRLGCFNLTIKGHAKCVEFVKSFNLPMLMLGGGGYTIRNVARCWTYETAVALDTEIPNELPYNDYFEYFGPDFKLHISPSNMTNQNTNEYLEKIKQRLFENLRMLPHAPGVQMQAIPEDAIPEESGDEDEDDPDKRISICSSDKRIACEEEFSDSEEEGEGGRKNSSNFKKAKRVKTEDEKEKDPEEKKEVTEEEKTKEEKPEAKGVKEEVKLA
Sequence of Histone deacetylase 2 (Q92769 whole entry): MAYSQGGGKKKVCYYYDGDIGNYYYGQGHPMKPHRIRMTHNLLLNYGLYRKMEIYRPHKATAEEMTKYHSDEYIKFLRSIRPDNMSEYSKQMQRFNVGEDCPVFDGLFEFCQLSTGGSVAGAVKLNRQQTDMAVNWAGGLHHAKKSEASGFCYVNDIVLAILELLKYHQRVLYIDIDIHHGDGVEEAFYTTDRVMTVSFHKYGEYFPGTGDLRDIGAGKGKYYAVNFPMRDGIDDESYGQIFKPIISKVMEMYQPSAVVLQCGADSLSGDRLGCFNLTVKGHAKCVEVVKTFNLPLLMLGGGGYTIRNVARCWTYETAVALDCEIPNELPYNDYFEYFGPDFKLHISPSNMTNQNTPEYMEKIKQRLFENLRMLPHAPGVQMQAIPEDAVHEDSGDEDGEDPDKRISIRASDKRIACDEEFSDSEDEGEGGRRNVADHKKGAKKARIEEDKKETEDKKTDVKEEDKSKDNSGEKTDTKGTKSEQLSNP
Sequence of Protein deacetylase HDAC6 (Homo sapiens) (Q9UBN7 whole entry): as the sequence (Q9UBN7 whole entry) above
Sequence of Histone deacetylase (HDAC1 and HDAC2) (Homo sapiens) (Q13547 whole entry, looked up): as the sequence (Q13547 whole entry) above
Sequence of Histone deacetylase (HDAC1 and HDAC2) (Homo sapiens) (Q92769 whole entry, looked up): as the sequence (Q92769 whole entry) above

CC[C@@]1(O)C(=O)OCc2c1cc1n(c2=O)Cc2c-1nc1ccc(O)cc1c2/C=N/OCCCCCC(=O)NCCSSCCNC(=O)/C(Cc1ccc(O)c(Br)c1)=N\O
IC50 [1]: 1490 nM | IC50 [2]: 200 nM | IC50 [3]: 410 nM | IC50 [4]: Not Active | IC50 [5]: 9.12 nM | IC50 [6]: 880 nM | IC50 [7]: 253 nM

CC[C@@]1(O)C(=O)OCc2c1cc1n(c2=O)Cc2c-1nc1ccccc1c2/C=N/OCCCCCC(=O)NCCSSCCNC(=O)/C(Cc1ccc(O)c(Br)c1)=N\O
IC50 [8]: 130 nM | Activity [9]: 21.2% | IC50 [10]: 1900 nM | Activity [11]: 15.7% | IC50 [12]: 760 nM | inhibition in vivo at 90 mg/kg [13]: 78% | Activity [14]: 83.5% | Activity [15]: 4.5% | Activity [16]: 13.1% | Activity [17]: 59.2% | Activity [18]: 3.8% | IC50 [19]: 220 nM | IC50 [20]: 8.4 µM | Activity [21]: 6.2% | Activity [22]: Non-Toxic | IC50 [23]: 100 nM | inhibition [24]: inactive | IC50 [1]: 709 nM | IC50 [2]: 50 nM | Activity [25]: 1.8% | Activity [26]: 67.8% | IC50 [27]: 600 nM | Activity [28]: 9.9% | Activity [29]: 58.97% | IC50 [30]: 4 µM | IC50 [31]: 180 nM | Activity [32]: 20.6% | IC50 [3]: 327 nM | IC50 [33]: 830 nM | Activity [34]: 79.3% | IC50 [35]: 60 nM | IC50 [4]: Not Active | IC50 [5]: 7.55 nM | IC50 [36]: 470 nM | Activity [37]: 14.5% | IC50 [6]: 170 nM | Activity [38]: 77.62% | IC50 [39]: 300 nM | Activity [40]: 12% | Activity [41]: 16.5% | IC50 [7]: 150 nM | Activity [42]: 13.1% | Activity [43]: 2.6% | IC50 [44]: 280 nM | IC50 [45]: 660 nM | Activity [46]: 25.4% | Activity [47]: 28% | IC50 [48]: 47 nM | IC50 [49]: 110 nM | Activity [50]: 19.6% | IC50 [51]: 35 nM | Activity [52]: 11% | inhibition [53]: Active | IC50 [54]: 110 nM
